From ChEMBL document CHEMBL5058577, “EUbOPEN Chemogenomics Library 2 (Multiplex)” (2022)

Tested on: Fibroblast
Assay: Multiplex assay against human fibroblast
Type: toxicity, cell-based
In short: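 On a CQ1 microscope at 37°C and 5% CO2, live cells were imaged after compound addition. They had been stained at seeding with Hoechst33342, BioTracker Green Microtubule Cytoskeleton Dye, MitoTracker Red and Annexin V Alexa Fluor 680. CellPathfinder machine-learning gating assigned cells to Hoechst high-intensity objects or normal cells, normal cells to healthy, pyknosed or fragmented nuclei, and pyknosed cells to mitotic or apoptotic. Tubulin, mitochondrial-mass and membrane-permeability phenotypes are per cents of healthy-nucleus cells.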

[1] = 12 h, 1 µM, compound concentration 1 uM, replicate 1
[2] = 12 h, 1 µM, compound concentration 1 uM, replicate 2
[3] = 12 h, 10 µM, compound concentration 10 uM, replicate 1
[4] = 12 h, 10 µM, compound concentration 10 uM, replicate 2
[5] = 24 h, 1 µM, compound concentration 1 uM, replicate 1
[6] = 24 h, 1 µM, compound concentration 1 uM, replicate 2
[7] = 24 h, 10 µM, compound concentration 10 uM, replicate 1
[8] = 24 h, 10 µM, compound concentration 10 uM, replicate 2
[9] = 48 h, 1 µM, compound concentration 1 uM, replicate 1
[10] = 48 h, 1 µM, compound concentration 1 uM, replicate 2
[11] = 48 h, 10 µM, compound concentration 10 uM, replicate 1
[12] = 48 h, 10 µM, compound concentration 10 uM, replicate 2

OCCCNc1cc(-c2ccnc(Nc3cccc(Cl)c3)n2)ccn1
Population Apoptotic (%) [1]: 58% | Population Fragmented Nuclei (%) [1]: 15% | Population Healthy Nuclei (%) [1]: 66% | Population Hoechst High Intensity Objects (%) [1]: 4% | Population Membrane Permeable-Phenotype (%) [1]: 0% | Population Mitochondria Different-Phenotype (%) [1]: 9% | Population Mitotic Cells (%) [1]: 41% | Population Normal (%) [1]: 95% | Population Pyknosed Nuclei (%) [1]: 18% | Population Tubulin-Different-Phenotype (%) [1]: 52% | Total Cell Count [1]: 139 | Population Apoptotic (%) [2]: 50% | Population Fragmented Nuclei (%) [2]: 21% | Population Healthy Nuclei (%) [2]: 53% | Population Hoechst High Intensity Objects (%) [2]: 6% | Population Membrane Permeable-Phenotype (%) [2]: 5% | Population Mitochondria Different-Phenotype (%) [2]: 13% | Population Mitotic Cells (%) [2]: 50% | Population Normal (%) [2]: 93% | Population Pyknosed Nuclei (%) [2]: 24% | Population Tubulin-Different-Phenotype (%) [2]: 47% | Total Cell Count [2]: 138 | Population Apoptotic (%) [3]: 61% | Population Fragmented Nuclei (%) [3]: 38% | Population Healthy Nuclei (%) [3]: 44% | Population Hoechst High Intensity Objects (%) [3]: 10% | Population Membrane Permeable-Phenotype (%) [3]: 9% | Population Mitochondria Different-Phenotype (%) [3]: 25% | Population Mitotic Cells (%) [3]: 38% | Population Normal (%) [3]: 89% | Population Pyknosed Nuclei (%) [3]: 17% | Population Tubulin-Different-Phenotype (%) [3]: 88% | Total Cell Count [3]: 136 | Population Apoptotic (%) [4]: 52% | Population Fragmented Nuclei (%) [4]: 65% | Population Healthy Nuclei (%) [4]: 24% | Population Hoechst High Intensity Objects (%) [4]: 6% | Population Membrane Permeable-Phenotype (%) [4]: 20% | Population Mitochondria Different-Phenotype (%) [4]: 11% | Population Mitotic Cells (%) [4]: 47% | Population Normal (%) [4]: 93% | Population Pyknosed Nuclei (%) [4]: 9% | Population Tubulin-Different-Phenotype (%) [4]: 84% | Total Cell Count [4]: 227 | Population Apoptotic (%) [5]: 56% | Population Fragmented Nuclei (%) [5]: 16% | Population Healthy Nuclei (%) [5]: 65% | Population Hoechst High Intensity Objects (%) [5]: 2% | Population Membrane Permeable-Phenotype (%) [5]: 1% | Population Mitochondria Different-Phenotype (%) [5]: 20% | Population Mitotic Cells (%) [5]: 43% | Population Normal (%) [5]: 97% | Population Pyknosed Nuclei (%) [5]: 17% | Population Tubulin-Different-Phenotype (%) [5]: 60% | Total Cell Count [5]: 136 | Population Apoptotic (%) [6]: 46% | Population Fragmented Nuclei (%) [6]: 29% | Population Healthy Nuclei (%) [6]: 48% | Population Hoechst High Intensity Objects (%) [6]: 3% | Population Membrane Permeable-Phenotype (%) [6]: 6% | Population Mitochondria Different-Phenotype (%) [6]: 10% | Population Mitotic Cells (%) [6]: 53% | Population Normal (%) [6]: 96% | Population Pyknosed Nuclei (%) [6]: 22% | Population Tubulin-Different-Phenotype (%) [6]: 55% | Total Cell Count [6]: 139 | Population Apoptotic (%) [7]: 80% | Population Fragmented Nuclei (%) [7]: 36% | Population Healthy Nuclei (%) [7]: 42% | Population Hoechst High Intensity Objects (%) [7]: 11% | Population Membrane Permeable-Phenotype (%) [7]: 7% | Population Mitochondria Different-Phenotype (%) [7]: 46% | Population Mitotic Cells (%) [7]: 20% | Population Normal (%) [7]: 88% | Population Pyknosed Nuclei (%) [7]: 20% | Population Tubulin-Different-Phenotype (%) [7]: 86% | Total Cell Count [7]: 138 | Population Fragmented Nuclei (%) [8]: 63% | Population Healthy Nuclei (%) [8]: 27% | Population Hoechst High Intensity Objects (%) [8]: 6% | Population Membrane Permeable-Phenotype (%) [8]: 12% | Population Mitochondria Different-Phenotype (%) [8]: 9% | Population Normal (%) [8]: 93% | Population Pyknosed Nuclei (%) [8]: 9% | Population Tubulin-Different-Phenotype (%) [8]: 80% | Total Cell Count [8]: 218 | Population Apoptotic (%) [9]: 46% | Population Fragmented Nuclei (%) [9]: 27% | Population Healthy Nuclei (%) [9]: 47% | Population Hoechst High Intensity Objects (%) [9]: 8% | Population Membrane Permeable-Phenotype (%) [9]: 1% | Population Mitochondria Different-Phenotype (%) [9]: 20% | Population Mitotic Cells (%) [9]: 53% | Population Normal (%) [9]: 91% | Population Pyknosed Nuclei (%) [9]: 25% | Population Tubulin-Different-Phenotype (%) [9]: 66% | Total Cell Count [9]: 136 | Population Apoptotic (%) [10]: 37% | Population Fragmented Nuclei (%) [10]: 36% | Population Healthy Nuclei (%) [10]: 30% | Population Hoechst High Intensity Objects (%) [10]: 7% | Population Membrane Permeable-Phenotype (%) [10]: 5% | Population Mitochondria Different-Phenotype (%) [10]: 24% | Population Mitotic Cells (%) [10]: 62% | Population Normal (%) [10]: 92% | Population Pyknosed Nuclei (%) [10]: 32% | Population Tubulin-Different-Phenotype (%) [10]: 45% | Total Cell Count [10]: 132 | Population Apoptotic (%) [11]: 91% | Population Fragmented Nuclei (%) [11]: 39% | Population Healthy Nuclei (%) [11]: 39% | Population Hoechst High Intensity Objects (%) [11]: 14% | Population Membrane Permeable-Phenotype (%) [11]: 15% | Population Mitochondria Different-Phenotype (%) [11]: 42% | Population Mitotic Cells (%) [11]: 8% | Population Normal (%) [11]: 85% | Population Pyknosed Nuclei (%) [11]: 21% | Population Tubulin-Different-Phenotype (%) [11]: 77% | Total Cell Count [11]: 134 | Population Apoptotic (%) [12]: 85% | Population Fragmented Nuclei (%) [12]: 58% | Population Healthy Nuclei (%) [12]: 30% | Population Hoechst High Intensity Objects (%) [12]: 6% | Population Membrane Permeable-Phenotype (%) [12]: 20% | Population Mitochondria Different-Phenotype (%) [12]: 20% | Population Mitotic Cells (%) [12]: 14% | Population Normal (%) [12]: 93% | Population Pyknosed Nuclei (%) [12]: 11% | Population Tubulin-Different-Phenotype (%) [12]: 64% | Total Cell Count [12]: 192
